MC4R barr agon – activates human MC4R beta-arrestin recruitment. P32245. U2OS MC4R beta-arrestin complementation, luminescence; percent of melanotan II response, DMSO zero. activation, % at 8.9 µM. actives 0.98% (n = 360,000). AID 540308;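 active = activation above a per-plate cutoff, the mean activation of sample wells on that plate plus 3 SD, cut at about 8% in these data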
MC4R antag cAMP – human MC4R antagonism in cAMP assay. MC4R-expressing cells, MTII-stimulated cAMP, LANCE TR-FRET. inhibition, % at 6.5 µM. actives 0.48% (n = 360,000). P32245;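 active = inhibition above its plate's cutoff, the mean of tested wells on that plate plus 3 SD, cut at about 29% in these data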;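 also: 0% = Melanotan II alone and 100% = Melanotan II plus saturating MCL0020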
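System – human MC4R-expressing U2OS cells · Also added – Melanotan II · Dosing – one concentration, 6.5 µM nominal · Timing – 30-min compound, 1-h challenge, 1-h detection, room temperature · Measured by – Eu-cAMP/anti-cAMP TR-FRET, emission 671 nm · Replicates – singlicate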
GAA850 FXN act – activators of GAA850 frataxin (FXN) promoter; HEK293 lucGAA850 FXN promoter luciferase reporter, 24 h; percent of 10 µM SAHA response; activation, % at 6 µM; actives 0.56% (n = 360,000);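 active = activation above the average of all compounds screened plus 3 SD, cutoff fixed separately per campaign, cut at about 7.5% in these data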;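 also: 0% = DMSO wells and 100% = 10 µM SAHA wells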
m5-HT2A agonist – mouse HTR2A agonism via beta-arrestin recruitment; P35363; CHO-K1 mHTR2A beta-arrestin complementation, luminescence; percent of 30 µM serotonin response; activation, % at 7.6 µM; actives 0.66% (n = 360,000);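 active = activation above a run cutoff, the mean activation of all tested compounds plus 3 SD, cut at about 14% in these data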;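 also: 0% = plate median of compound wells and 100% = 30 µM serotonin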
AHR act – human AHR activation; AHR-responsive luciferase reporter cells, luminescence; actives 2.5% (n = 320,000); P35869; activation, % at 5 µM; AID 2796; in the data active = activation above about 47%;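 also: 0% = vehicle wells and 100% = reference agonist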
OPRM1 ag – counter-screen for mouse HTR2A agonists: human mu opioid receptor agonists | shares compounds with m5-HT2A agonist | U2OS OPRM1 beta-arrestin PathHunter, luminescence; DMSO 0%, DAMGO 9.3 µM 100% | activation, % at 9.3 µM | actives 5.3% (n = 2,300);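 active = mean activation above the mean of DMSO-only wells plus 3 SD, cut at about 0.5% in these data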
Target sequence (P35372 whole entry, looked up): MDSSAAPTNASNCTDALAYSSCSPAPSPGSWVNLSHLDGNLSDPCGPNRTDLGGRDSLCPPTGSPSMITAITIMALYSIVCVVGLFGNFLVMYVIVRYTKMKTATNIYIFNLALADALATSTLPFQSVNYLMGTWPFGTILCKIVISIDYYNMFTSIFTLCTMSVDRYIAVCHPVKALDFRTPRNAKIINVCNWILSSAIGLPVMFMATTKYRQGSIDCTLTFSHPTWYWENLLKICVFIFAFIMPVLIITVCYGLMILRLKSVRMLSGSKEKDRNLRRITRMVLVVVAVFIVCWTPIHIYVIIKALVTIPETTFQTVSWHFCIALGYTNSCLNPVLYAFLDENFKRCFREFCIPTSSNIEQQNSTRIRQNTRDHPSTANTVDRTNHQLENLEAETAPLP
HTR2A ag conf – mouse HTR2A agonism confirmed. shares compounds with m5-HT2A agonist. CHO-K1 PathHunter beta-arrestin recruitment, luminescence; DMSO 0%, 30 µM serotonin 100%. activation, % at 7.6 µM. actives 19% (n = 2,300). AID 624381;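 active = mean activation across triplicates above the hit threshold derived in the original primary screen, cut at about 15% in these data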
* = called active by the depositor; . = no result shown. Rows were chosen to be rich in hits. Some 4.7% of all compounds tested hit in one or more screens of this group.

SMILES	MC4R barr agon	MC4R antag cAMP	GAA850 FXN act	m5-HT2A agonist	AHR act	OPRM1 ag	HTR2A ag conf
C=CCc1cccc2cc(C(=O)N3CCOCC3)c(=O)oc12	0	-1	2	4	2	.	.
CCCNC(=O)C1(C)CCCN(C(=O)c2ccccc2F)C1 (stereo not drawn)	1	16	1	17*	.	-1	-3
COc1ccc(/C=N/NC(=O)c2ccc(NC(=O)C3CCCCC3)cc2)cc1O	-2	2	2	20*	12	-1	-3
Cc1ccc(C(c2sc3nc(C)nn3c2O)N2CCN(CCO)CC2)cc1 (stereo not drawn)	-1	8	-2	-9	2	.	.
O=C(Nc1ccc(F)c(Cl)c1)c1cccnc1	1	-1	4	4	15	.	.
CCOC1=C2[C@@H](CN(S(=O)(=O)c3ccc(C)cc3)[C@H]2c2ccc(Cl)cc2)[C@H]2C(=O)N(c3ccccc3)C(=O)[C@H]2C1	.	.	.	21*	.	-1	-2
CC(C)(C)c1ccc2c(c1)OC(C(=O)N/N=C/c1ccc([N+](=O)[O-])o1)CO2 (stereo not drawn)	8	4	2	0	0	.	.
CCOC(=O)/C(=N/Nc1ccccc1)c1csc(Nc2ccccc2)n1	-3	6	7	2	36	.	.
Cc1ccc2c(C)c(C(=O)Nc3c(C)n(C)n(-c4ccccc4)c3=O)oc2c1C	0	8	0	17*	27	0	40*
Cc1ccc(CSCC(=O)N2CCCC2)cc1	1	5	2	0	-2	.	.
O=C(CNC(=S)NC(=O)c1cccs1)c1ccccc1	-1	-12	4	-2	4	.	.
CC1(Cc2ccc(OC(F)(F)F)cc2)C(=O)Nc2ccc(S(=O)(=O)NC3CCCCC3)cc21 (stereo not drawn)	4	5	1	14	.	.	.
CC(NC(=O)Nc1nnc(C(F)(F)F)s1)(C(F)(F)F)C(F)(F)F	1	4	-12	16*	-4	0	14
CC(C)N(C)Cc1nnnn1CC(=O)N(C)Cc1cccc(Cl)c1	-1	16	0	0	-1	.	.
CCOc1ccc2[nH]c(C(=O)N/N=C/c3cc(OC)c(OC)c(OC)c3)cc2c1	0	7	0	-5	24	.	.
CC(Cc1c[nH]c2ccccc12)NC(=O)OCCCl (stereo not drawn)	-2	-1	0	20*	4	-1	-1
COc1cc2c(cc1OC)-c1cc(Nc3ccccc3C)nc(=O)n1CC2	2	-31	7	18*	2	0	0
Fc1ccc(NCc2nnc3n2CCCCC3)cc1	-3	-5	1	20*	1	0	3
CCc1nc(SCC(=O)c2ccc3c(c2)OCCO3)c2ccccc2n1	0	-1	0	0	3	.	.
CC1CN(C)C(C)c2c1oc1ccc([N+](=O)[O-])cc21 (stereo not drawn)	-3	2	-2	22*	2	0	4
Cc1ccc(S(=O)(=O)NC(=O)C2(C)CCN2C(=O)Cc2cccs2)cc1 (stereo not drawn)	0	0	1	5	.	.	.
O=C(CN1CCc2ccccc21)NN1CC(=O)N(c2ccccc2)CC1=O	1	0	2	19*	7	-1	-4
COc1cc(NC(=O)CCc2nnc3ccc(N4CCOCC4)nn23)cc(OC)c1OC	0	-2	2	4	-1	.	.
NC(=O)c1nsc(C(=O)N(c2ccccc2F)C(C(=O)NCc2ccc(F)cc2)c2ccc(O)cc2)c1N (stereo not drawn)	1	11	-8	23*	1	0	2
O=c1ccn([C@@H]2O[C@H](CNCC3=Cc4cc(O)ccc4OC3)[C@@H](O)[C@H]2O)c(=O)[nH]1	-1	-2	-2	8	.	.	.
SMILES	MC4R barr agon	MC4R antag cAMP	GAA850 FXN act	m5-HT2A agonist	AHR act	OPRM1 ag	HTR2A ag conf
Cc1cccc(C)c1NC(=O)C1(C)CSCC(=O)N1Cc1ccco1 (stereo not drawn)	.	.	.	0	.	.	.
CC(=O)OC(C(=O)Nc1nccs1)c1ccccc1 (stereo not drawn)	1	8	0	16*	0	-1	-2
CC(C)(CO)C(O)C(=O)NCCCO (stereo not drawn)	-1	-5	0	18*	0	-1	0
CCC(c1nnnn1-c1ccc(OC)cc1)N1CCN(C/C=C/c2ccccc2)CC1 (stereo not drawn)	.	.	.	15*	.	-1	24*
CCS(=O)(=O)N1CCC(C(=O)NCCCN2CCN(c3ccccc3F)CC2)CC1	-1	11	2	16*	1	-1	54*
N/C(=N\OC(=O)c1ccccc1)c1ccccn1	-3	0	-1	-1	8	.	.
COc1ccc(N(C)S(=O)(=O)c2cccc(C(=O)Nc3nc(C)c(C(C)=O)s3)c2)cc1	-1	13	1	16*	3	0	5
CS(=O)(=O)c1ccc(Cl)c(NC(=O)c2ccc(-n3cncn3)c([N+](=O)[O-])c2)c1	-1	8	2	4	.	.	.
COc1cc(/C=C/C(=O)OCC(=O)NC(C)c2ccccc2)cc(OC)c1OC (stereo not drawn)	-1	-2	-1	15*	1	0	9
COc1ccc(NC(=O)CCc2nnc3ccc(N4CCC(C)CC4)nn23)cc1	3	16	-2	-5	0	.	.
COc1cccc(NC(=O)CN2C(=O)c3cccnc3Oc3ccc(Cl)cc32)c1	-1	9	-1	4	41	.	.
Cc1noc(C)c1S(=O)(=O)NCc1ccc2c(c1)OCO2	-1	2	1	32*	8	-1	-5
CCc1cc(-c2[nH]ncc2-c2nc3ccccc3n2C)c(O)cc1O	2	-14	1	-3	25	.	.
CC(=O)c1cccc(OCC(O)CNCC2COc3ccccc3O2)c1 (stereo not drawn)	1	1	2	26*	7	0	59*
CC(=O)c1coc2c1cc(O)c1ccccc12	-1	17	4	-7	-5	.	.
Cc1ccc(SCCN)cc1C	0	24	2	21*	4	0	13
